Measurements as given in ChEMBL document CHEMBL2069278, “Novel substituted benzothiophene and thienothiophene carboxanilides and quinolones: synthesis, photochemical synthesis, DNA-binding properties, antitumor evaluation and 3D-derived QSAR analysis” (J Med Chem, 2012).
pIC50: −log10 of the molar value. Active and inactive are the calls of the source. No cut-off for these calls is given here.

Assays:
HCT-116 [1] = assay: Cytotoxicity against human HCT116 cells after 72 hrs by MTT assay; type: functional, cell-based; settings: HCT-116, 72 h
In short: (§1)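 Cells seeded on day 0 at 1 × 10^4 to 3 × 10^4 cells/mL (adherent lines in DMEM, MOLT-4 in suspension in RPMI, 10% FBS, 37 °C, 5% CO2); 10-fold dilutions 10−8–10−4 M for 72 h; MTT, OD 570 nm; percentage growth versus time-zero and control; IC50 by linear regression; quadruplicate, at least two experiments.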

SW-620 = assay: Cytotoxicity against human SW620 cells after 72 hrs by MTT assay; type: functional, cell-based; settings: SW-620, 72 h; in short: as §1
NCI-H460 = assay: Cytotoxicity against human H460 cells after 72 hrs by MTT assay; type: functional, cell-based; settings: NCI-H460, 72 h; in short: as §1
MCF7 = assay: Cytotoxicity against human MCF7 cells after 72 hrs by MTT assay; type: functional, cell-based; settings: MCF7, 72 h; in short: as §1
MOLT-4 = assay: Cytotoxicity against human MOLT4 cells after 72 hrs by MTT assay; type: functional, cell-based; settings: MOLT-4, 72 h; in short: as §1
Nucleic Acid [2] = assay: Binding affinity to calf thymus DNA assessed as change in melting temperature at drug/base pair ratio of 0.25 by UV-visible spectrophotometric analysis; type: nucleic-acid assay; settings: Bos taurus
In short: (§2)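 Melting: 20 μM CT-DNA or poly(dAdT)2 alone or with compound (drug/base pair ratio 0.01−0.5) in BPE buffer (6 mM Na2HPO4, 2 mM NaH2PO4, 1 mM EDTA, pH 7.1); A260 read each minute from 20 to 100 °C at 1 °C/min; Tm from midpoint of hyperchromic transition (first-derivative plots); ΔTm = Tm[drug+DNA] − Tm[DNA alone].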

[3] = molecular target: DNA topoisomerase 2-alpha (Homo sapiens) (UniProt P11388); assay: Inhibition of human topoisomerase 2-mediated DNA cleavage at 50 uM incubated for 45 mins followed by enzyme addition measured after 30 mins by agarose gel electrophoresis
In short: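 Compounds (50 μM) incubated with 350 ng supercoiled pUC19 before topoisomerase II addition; gel quantified for percentage poisoning normalized to etoposide at the same concentration.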

Nucleic Acid [4] = assay: Binding affinity to calf thymus DNA assessed as change in melting temperature at drug/base pair ratio of 0.025 by UV-visible spectrophotometric analysis; type: nucleic-acid assay; settings: Bos taurus; in short: as §2
[5] = molecular target: T1, DNA topoisomerase 1 (Homo sapiens) (UniProt P11387); assay: Inhibition of human topoisomerase 1-mediated supercoiled pUC19 plasmid DNA relaxation at 0.5 to 2 uM incubated for 45 mins followed by enzyme addition measured after 30 mins by agarose gel electrophoresis
T1 sequence (whole entry): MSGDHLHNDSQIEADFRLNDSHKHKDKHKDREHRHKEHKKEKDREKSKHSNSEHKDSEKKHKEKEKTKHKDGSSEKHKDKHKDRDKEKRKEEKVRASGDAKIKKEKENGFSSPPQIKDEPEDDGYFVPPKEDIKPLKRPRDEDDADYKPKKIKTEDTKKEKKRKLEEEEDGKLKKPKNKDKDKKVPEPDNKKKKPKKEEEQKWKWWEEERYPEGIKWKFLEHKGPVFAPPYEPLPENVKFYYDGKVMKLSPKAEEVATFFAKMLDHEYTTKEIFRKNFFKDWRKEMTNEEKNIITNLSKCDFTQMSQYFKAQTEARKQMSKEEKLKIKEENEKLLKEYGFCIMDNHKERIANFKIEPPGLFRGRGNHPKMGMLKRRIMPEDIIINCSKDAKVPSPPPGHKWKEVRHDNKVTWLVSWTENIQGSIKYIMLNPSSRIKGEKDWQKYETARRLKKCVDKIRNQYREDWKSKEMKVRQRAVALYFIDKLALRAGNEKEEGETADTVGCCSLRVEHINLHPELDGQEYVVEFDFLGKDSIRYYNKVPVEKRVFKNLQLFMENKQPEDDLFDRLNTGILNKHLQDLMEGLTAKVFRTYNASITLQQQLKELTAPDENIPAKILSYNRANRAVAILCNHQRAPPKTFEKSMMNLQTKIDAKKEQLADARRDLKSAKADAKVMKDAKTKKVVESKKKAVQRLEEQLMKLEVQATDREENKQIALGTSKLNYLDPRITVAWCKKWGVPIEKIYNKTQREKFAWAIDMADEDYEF
In short: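 Graded compound concentrations preincubated with supercoiled pUC19, then 4 units human topoisomerase I, 37 °C for 45 min in relaxation buffer; stopped with 0.25% SDS and 250 μg/mL proteinase K, 30 min at 50 °C; 1% agarose gel without ethidium bromide, 2 h at 120 V in TBE, then stained with ethidium bromide.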

Nucleic Acid [6] = assay: Binding affinity to calf thymus DNA assessed as change in melting temperature at drug/base pair ratio of 0.01 by UV-visible spectrophotometric analysis; type: nucleic-acid assay; settings: Bos taurus; in short: as §2
Nucleic Acid [7] = assay: Binding affinity to AT rich site of Pvu2 DNA by densitometric analysis; type: nucleic-acid assay
In short: (§3)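 265 bp EcoRI/PvuII pBluescript fragment, 3′-end labeled with α-[32P]dATP by Klenow. Compounds at increasing concentrations pre-equilibrated with DNA 15 min at 37 °C, then DNase I (final 0.002 unit/mL) in 20 mM NaCl, 2 mM MgCl2, 2 mM MnCl2, pH 7.3, 4 min digestion; products resolved on denaturing 8% polyacrylamide/8 M urea gel, G-track for base positions.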

Nucleic Acid [8] = assay: Binding affinity to radiolabeled Pvu2 DNA after 15 mins by Dnase1 footprinting assay; type: nucleic-acid assay; in short: as §3
Nucleic Acid [9] = assay: Binding affinity to calf thymus DNA assessed as change in melting temperature at drug/base pair ratio of 0.1 by UV-visible spectrophotometric analysis; type: nucleic-acid assay; settings: Bos taurus; in short: as §2
HCT-116 [10] = assay: Induction of cell cycle arrest in human HCT116 cells assessed as accumulation at G1 phase at 1 to 5 uM by propidium iodide based flow cytometry; type: functional; settings: TDE = time-dependent effect
In short: (§4)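 HCT116 cells (2 × 10^5 per well) treated after 24 h with 1 or 5 μM for 24 and 48 h; floating and attached cells pooled, fixed in 70% ethanol, stained with 50 μg/mL propidium iodide plus RNase A; 20 000 events by flow cytometry; phase percentages from DNA histograms; duplicate, repeated at least twice.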

Nucleic Acid [11] = assay: Binding affinity to calf thymus DNA assessed as change in melting temperature at drug/base pair ratio of 0.5 by UV-visible spectrophotometric analysis; type: nucleic-acid assay; settings: Bos taurus; in short: as §2
HCT-116 [12] = assay: Induction of cell cycle arrest in human HCT116 cells assessed as accumulation at G2/M phase after 24 to 48 hrs by propidium iodide based flow cytometry; type: functional; in short: as §4
HCT-116 [13] = assay: Induction of cell cycle arrest in human HCT116 cells assessed as accumulation at G1 phase after 24 to 48 hrs by propidium iodide based flow cytometry; type: functional; in short: as §4
HCT-116 [14] = assay: Induction of cell cycle arrest in human HCT116 cells assessed as accumulation at G2/M phase at 1 to 5 uM by propidium iodide based flow cytometry; type: functional; settings: TDE = time-dependent effect; in short: as §4

DNA topoisomerase 2-alpha (Homo sapiens), sequence (P11388 whole entry): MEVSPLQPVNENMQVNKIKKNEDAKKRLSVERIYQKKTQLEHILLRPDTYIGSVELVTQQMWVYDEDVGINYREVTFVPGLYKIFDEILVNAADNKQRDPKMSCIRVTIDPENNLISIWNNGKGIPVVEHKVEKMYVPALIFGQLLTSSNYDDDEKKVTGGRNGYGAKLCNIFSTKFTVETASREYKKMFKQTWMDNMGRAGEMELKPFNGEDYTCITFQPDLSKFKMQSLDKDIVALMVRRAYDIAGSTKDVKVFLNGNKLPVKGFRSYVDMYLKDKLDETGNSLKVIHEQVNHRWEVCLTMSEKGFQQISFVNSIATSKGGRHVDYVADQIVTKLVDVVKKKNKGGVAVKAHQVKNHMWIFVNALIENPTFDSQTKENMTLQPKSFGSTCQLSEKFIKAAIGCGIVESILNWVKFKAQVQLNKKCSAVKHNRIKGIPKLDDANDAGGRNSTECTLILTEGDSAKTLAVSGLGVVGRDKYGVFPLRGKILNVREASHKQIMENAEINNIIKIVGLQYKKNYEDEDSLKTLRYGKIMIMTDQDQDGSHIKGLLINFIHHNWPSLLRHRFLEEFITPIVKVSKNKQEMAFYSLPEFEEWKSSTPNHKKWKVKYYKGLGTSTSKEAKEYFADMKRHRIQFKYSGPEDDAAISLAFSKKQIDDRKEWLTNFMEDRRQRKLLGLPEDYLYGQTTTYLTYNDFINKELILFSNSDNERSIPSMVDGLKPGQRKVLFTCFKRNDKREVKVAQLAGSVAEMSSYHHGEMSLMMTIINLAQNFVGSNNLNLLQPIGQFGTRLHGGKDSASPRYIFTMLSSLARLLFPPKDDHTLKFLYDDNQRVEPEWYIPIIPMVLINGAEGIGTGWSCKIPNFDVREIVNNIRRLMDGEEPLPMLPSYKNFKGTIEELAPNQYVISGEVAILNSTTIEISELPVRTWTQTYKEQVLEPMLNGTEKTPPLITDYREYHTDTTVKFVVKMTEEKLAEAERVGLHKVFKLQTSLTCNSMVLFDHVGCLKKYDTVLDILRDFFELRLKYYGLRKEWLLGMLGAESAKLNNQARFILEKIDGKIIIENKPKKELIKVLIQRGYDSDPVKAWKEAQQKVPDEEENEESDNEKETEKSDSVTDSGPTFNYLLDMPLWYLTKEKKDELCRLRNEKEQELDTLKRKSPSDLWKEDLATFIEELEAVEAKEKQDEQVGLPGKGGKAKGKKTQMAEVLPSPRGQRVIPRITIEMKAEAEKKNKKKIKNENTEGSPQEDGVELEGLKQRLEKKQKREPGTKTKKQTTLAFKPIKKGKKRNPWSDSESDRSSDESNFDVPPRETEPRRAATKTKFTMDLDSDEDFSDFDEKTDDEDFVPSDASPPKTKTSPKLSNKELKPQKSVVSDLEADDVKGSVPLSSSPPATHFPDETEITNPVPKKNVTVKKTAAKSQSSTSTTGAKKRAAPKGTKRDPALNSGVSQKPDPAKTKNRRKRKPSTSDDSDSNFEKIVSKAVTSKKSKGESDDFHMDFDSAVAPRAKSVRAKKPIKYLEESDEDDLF

CN(C)CCCNC(=O)c1ccc(NC(=O)c2sc3cc(Br)ccc3c2Cl)cc1
pIC50 (HCT-116 [1]): 5.70 | pIC50 (SW-620): 5.70 | pIC50 (NCI-H460): 5.70 | pIC50 (MCF7): 5.70 | pIC50 (MOLT-4): 5.70

CCOC(=O)c1ccc2c(c1)sc1c(=O)[nH]c3ccc(C(=O)NCCCN(C)C)cc3c12
pIC50 (HCT-116 [1]): 5.70 | pIC50 (SW-620): 6.00 | pIC50 (NCI-H460): 5.52 | pIC50 (MCF7): 5.52 | pIC50 (MOLT-4): 6.00

CN(C)CCCNC(=O)c1ccc(NC(=O)c2sc3cc([N+](=O)[O-])ccc3c2Cl)cc1
pIC50 (HCT-116 [1]): 5.70 | pIC50 (SW-620): 6.00 | pIC50 (NCI-H460): 5.70 | pIC50 (MCF7): 5.70 | pIC50 (MOLT-4): 5.70

Cn1c(=O)c2sc3sccc3c2c2cc(C#N)ccc21
pIC50 (HCT-116 [1]): < 5.00 | pIC50 (SW-620): < 5.00 | pIC50 (NCI-H460): < 5.00 | pIC50 (MCF7): < 5.00 | pIC50 (MOLT-4): 5.32

Cn1c(=O)c2sc3cc(C#N)ccc3c2c2ccccc21
pIC50 (HCT-116 [1]): < 5.00 | pIC50 (SW-620): < 5.00 | pIC50 (NCI-H460): < 5.00 | pIC50 (MCF7): < 5.00 | pIC50 (MOLT-4): ≤ 5.00

Cn1c(=O)c2sc3sccc3c2c2cc(C3=NCCN3)ccc21
pIC50 (HCT-116 [1]): 6.00 | pIC50 (SW-620): 6.52 | pIC50 (NCI-H460): 6.00 | pIC50 (MCF7): 5.70 | pIC50 (MOLT-4): 5.70

O=c1[nH]c2ccc(C3=NCCN3)cc2c2c1sc1cc(C3=NCCN3)ccc12
ΔTm (Nucleic Acid [2]): 22.4 °C | inhibition [3]: Active | pIC50 (HCT-116 [1]): ≤ 5.00 | pIC50 (SW-620): ≤ 5.00 | ΔTm (Nucleic Acid [4]): 0 °C | inhibition [5]: Active | pIC50 (NCI-H460): ≤ 5.00 | ΔTm (Nucleic Acid [6]): 0 °C | Activity (Nucleic Acid [7]): inactive | pIC50 (MCF7): ≤ 5.00 | Activity (Nucleic Acid [8]): Active | ΔTm (Nucleic Acid [9]): 15.7 °C | pIC50 (MOLT-4): 5.52

CCOC(=O)c1ccc2c(Cl)c(C(=O)Nc3ccc(C(=O)NCCCN(C)C)cc3)sc2c1
pIC50 (HCT-116 [1]): 5.52 | pIC50 (SW-620): 5.70 | pIC50 (NCI-H460): 5.70 | pIC50 (MCF7): 5.30 | pIC50 (MOLT-4): 5.70

Cc1ccc2c(Cl)c(C(=O)Nc3ccc(C(=O)NCCCN(C)C)cc3)sc2c1
pIC50 (HCT-116 [1]): 5.52 | pIC50 (SW-620): 5.70 | pIC50 (NCI-H460): 5.70 | pIC50 (MCF7): 5.52 | pIC50 (MOLT-4): 5.70

CN(C)CCCNC(=O)c1ccc2[nH]c(=O)c3sc4ccccc4c3c2c1
pIC50 (HCT-116 [1]): 6.00 | pIC50 (SW-620): 6.00 | pIC50 (NCI-H460): 5.70 | pIC50 (MCF7): 5.70 | pIC50 (MOLT-4): 6.00

Cn1c(=O)c2sc3ccccc3c2c2cc(C#N)ccc21
pIC50 (HCT-116 [1]): < 5.00 | pIC50 (SW-620): < 5.00 | pIC50 (NCI-H460): < 5.00 | pIC50 (MCF7): < 5.00 | pIC50 (MOLT-4): 5.06

CN(C)CCCNC(=O)c1ccc2[nH]c(=O)c3sc4cc(Br)ccc4c3c2c1
pIC50 (HCT-116 [1]): 6.40 | pIC50 (SW-620): 6.40 | pIC50 (NCI-H460): 5.70 | pIC50 (MCF7): 5.70 | pIC50 (MOLT-4): 6.00

CN(C)CCCNC(=O)c1ccc(NC(=O)c2sc3ccccc3c2Cl)cc1
pIC50 (HCT-116 [1]): 5.15 | pIC50 (NCI-H460): 5.52 | pIC50 (MCF7): 5.15

Cn1c(=O)c2sc3ccccc3c2c2cc(C3=NCCN3)ccc21
ΔTm (Nucleic Acid [2]): 10.7 °C | Activity (HCT-116 [10]): tde | ΔTm (Nucleic Acid [11]): 15.6 °C | inhibition [3]: inactive | pIC50 (HCT-116 [1]): 6.40 | pIC50 (SW-620): 6.70 | inhibition [5]: Active | pIC50 (NCI-H460): 6.22 | Activity (Nucleic Acid [7]): inactive | pIC50 (MCF7): 5.89 | Activity (Nucleic Acid [8]): Active | Activity (HCT-116 [12]): Dose-dependent effect | pIC50 (MOLT-4): 6.40 | Activity (HCT-116 [13]): Dose-dependent effect | Activity (HCT-116 [14]): tde

COc1cc([C@@H]2c3cc4c(cc3[C@@H](O[C@@H]3O[C@@H]5CO[C@@H](C)O[C@H]5[C@H](O)[C@H]3O)[C@H]3COC(=O)[C@H]23)OCO4)cc(OC)c1O
inhibition [3]: Active

Cc1ccc2c(c1)sc1c(=O)[nH]c3ccc(C(=O)NCCCN(C)C)cc3c12
pIC50 (HCT-116 [1]): 6.00 | pIC50 (SW-620): 6.40 | pIC50 (NCI-H460): 5.70 | pIC50 (MCF7): 5.70 | pIC50 (MOLT-4): 6.00

CN(C)CCCNC(=O)c1ccc2[nH]c(=O)c3sc4cc([N+](=O)[O-])ccc4c3c2c1
pIC50 (HCT-116 [1]): 5.70 | pIC50 (SW-620): 5.70 | pIC50 (NCI-H460): 4.64 | pIC50 (MCF7): 5.52 | pIC50 (MOLT-4): 5.70

O=c1[nH]c2ccc(C3=NCCN3)cc2c2c1sc1ccccc12
ΔTm (Nucleic Acid [2]): 18 °C | Activity (HCT-116 [10]): tde | inhibition [3]: Active | pIC50 (HCT-116 [1]): 6.05 | pIC50 (SW-620): 6.15 | ΔTm (Nucleic Acid [4]): 0.9 °C | inhibition [5]: Active | pIC50 (NCI-H460): 5.80 | ΔTm (Nucleic Acid [6]): 0 °C | Activity (Nucleic Acid [7]): inactive | pIC50 (MCF7): 5.85 | Activity (Nucleic Acid [8]): Active | Activity (HCT-116 [12]): Dose-dependent effect | ΔTm (Nucleic Acid [9]): 4.9 °C | pIC50 (MOLT-4): 6.10 | Activity (HCT-116 [13]): Dose-dependent effect | Activity (HCT-116 [14]): tde
